{"data": "Published values gathered from unrelated publications", "target": "Tyrosine-protein kinase HCK (HCK, Homo sapiens, UniProt P08631)", "note": "Compare with care: the assays were run in different laboratories."}
{"Structure (SMILES)": "CNC(=O)c1cc2c(Oc3ccc(NC(=O)C4(C(=O)Nc5ccc(F)cc5)CC4)cc3)ccnc2cc1OC", "test": "enzyme activity, inhibitor, radiometric", "conditions": "1 µM", "quantity": "inhibition", "result": "98%"}
{"Structure (SMILES)": "O=C(Nc1cnn(-c2csc(C(=O)NC3COC3)c2)c1)Nc1ccccc1Cl", "test": "enzyme activity, inhibitor", "conditions": "5 µM", "quantity": "remaining activity", "result": "94%"}
{"Structure (SMILES)": "COc1cc2ncnc(Nc3ccc(Oc4ccccc4)cc3C)c2cc1OC", "test": "enzyme activity, inhibitor", "conditions": "1 µM", "quantity": "inhibition", "result": "91%"}
{"Structure (SMILES)": "O=C(Nc1ccc(Oc2ccc(F)cc2)cc1)N1CCc2ncccc2[C@H]1c1ccc(F)cc1", "test": "cell-free assay, competition with immobilised ligand", "conditions": "1 µM", "quantity": "remaining binding", "result": "100%"}
{"Structure (SMILES)": "CC/C(=N\\NC(=O)NCc1cccc(O)c1)c1ccc(O)c(C)c1O", "test": "enzyme activity, inhibitor", "conditions": "0.1 µM", "quantity": "inhibition", "result": "6.1%"}
{"Structure (SMILES)": "Nc1ncnc2occ(-c3ccc(NC(=O)Nc4cc(C(F)(F)F)ccc4F)cc3)c12", "test": "cell-free assay", "conditions": "20 µM", "quantity": "remaining signal", "result": "0.2%"}
{"Structure (SMILES)": "Cc1c(NC(=O)c2cc(C(N)=O)nc3cc(F)ccc23)c(C(F)(F)F)nn1Cc1ccc(C(C)(C)C)cc1", "test": "cell-free assay, competition with immobilised ligand", "conditions": "1 µM", "quantity": "remaining binding", "result": "92%"}
{"Structure (SMILES)": "COc1cc(Nc2c(C#N)cnc3cc(OCCCN4CCN(C)CC4)c(OC)cc23)c(Cl)cc1Cl", "test": "cell-free assay", "conditions": "0.5 µM", "quantity": "remaining signal", "result": "11.9%"}
{"Structure (SMILES)": "Cc1c(NC(=O)c2cc(C(N)=O)nc3cc(F)ccc23)c(C(F)(F)F)nn1Cc1ccc(C#N)cc1", "test": "cell-free assay, competition with immobilised ligand", "conditions": "1 µM", "quantity": "remaining binding", "result": "69%"}
{"Structure (SMILES)": "Cc1ccc(Nc2nccc(N(C)c3ccc4c(C)n(C)nc4c3)n2)cc1S(N)(=O)=O", "test": "enzyme activity, inhibitor", "conditions": "10 µM", "quantity": "inhibition", "result": "90%"}
{"Structure (SMILES)": "O=S(=O)(NC1CCC(c2cc(F)ccc2F)(S(=O)(=O)c2ccc(Cl)cc2)CC1)C(F)(F)F (stereo not shown)", "test": "cell-free assay, competition with immobilised ligand", "conditions": "1 µM", "quantity": "remaining binding", "result": "85%"}
{"Structure (SMILES)": "COc1cc2c(N3CCN(C(=O)Nc4ccc(OC(C)C)cc4)CC3)ncnc2cc1OCCCN1CCCCC1", "test": "cell-free assay", "conditions": "0.5 µM", "quantity": "remaining signal", "result": "93.2%"}
{"Structure (SMILES)": "CCN(CC)CCNC(=O)c1c(C)[nH]c(/C=C2\\C(=O)Nc3ccc(F)cc32)c1C", "test": "enzyme activity, inhibitor", "conditions": "0.3 µM", "quantity": "inhibition", "result": "22%"}
{"Structure (SMILES)": "Cc1ccc(NC(=O)c2ccc(C)c(C(F)(F)F)c2)cc1C#Cc1nn(C2CCC(O)CC2)c2ncnc(N)c12 (stereo not shown)", "test": "cell-free assay", "conditions": "10 µM", "quantity": "remaining signal", "result": "0%"}
{"Structure (SMILES)": "CC(C)(O)[C@H]1CC[C@H](Nc2ccc3ncc(-c4cccc(C(F)(F)F)c4)n3n2)CC1", "test": "enzyme activity, inhibitor", "conditions": "1 µM", "quantity": "remaining activity", "result": "40.5%"}
{"Structure (SMILES)": "COc1ccc2c(c1)O[C@H](c1ccc(OC)c(OC)c1)C[C@@H]2NC(=O)C1(c2ccc3c(c2)OC(F)(F)O3)CC1", "test": "cell-free assay, competition with immobilised ligand", "conditions": "1 µM", "quantity": "remaining binding", "result": "100%"}
{"Structure (SMILES)": "CNC(=O)c1cc(Oc2ccc(NC(=O)Nc3ccc(Cl)c(C(F)(F)F)c3)cc2)ccn1", "test": "cell-free assay", "conditions": "0.5 µM", "quantity": "remaining signal", "result": "90.3%"}
{"Structure (SMILES)": "CC(=O)N1CCC(c2ccc(C(=O)NC(=N)N)cc2C(F)(F)F)CC1", "test": "cell-free assay, competition with immobilised ligand", "conditions": "1 µM", "quantity": "remaining binding", "result": "100%"}
{"Structure (SMILES)": "CNc1cccc2cc(C(=O)Nc3ccc(C(=O)O)cc3)c(=O)[nH]c12", "test": "enzyme activity, inhibitor", "conditions": "10 µM", "quantity": "inhibition", "result": "-12%"}
{"Structure (SMILES)": "Cc1ccc(C(=O)Nc2ccc(CN3CCN(C)CC3)c(C(F)(F)F)c2)cc1C#Cc1cnc2cccnn12", "test": "enzyme activity", "conditions": "23.5 nM", "quantity": "remaining activity", "result": "1.6%"}
{"Structure (SMILES)": "NS(=O)(=O)c1cc(NC(=O)C2(c3ccccc3Cl)CC2)ccc1Oc1cccc(Cl)c1", "test": "cell-free assay, competition with immobilised ligand", "conditions": "1 µM", "quantity": "remaining binding", "result": "89%"}
{"Structure (SMILES)": "CN(C)C1CCN(CC#Cc2nn(C3CCCC3)c3nc(NCc4ccccc4)ncc23)C1 (stereo not shown)", "test": "enzyme activity, inhibitor, FRET", "conditions": "10 µM", "quantity": "inhibition", "result": "19%"}
{"Structure (SMILES)": "N#CCCc1ccc2c(c1)-c1[nH]c3ccc([N+](=O)[O-])cc3c1CC(=O)N2", "test": "cell-free assay", "conditions": "0.5 µM", "quantity": "remaining signal", "result": "63.8%"}
{"Structure (SMILES)": "CC(=O)c1c(NS(C)(=O)=O)c2cc(-c3ccc(Cl)cc3)c(-c3ccc(Cl)cc3Cl)nc2n(C)c1=O", "test": "cell-free assay, competition with immobilised ligand", "conditions": "1 µM", "quantity": "remaining binding", "result": "100%"}
{"Structure (SMILES)": "Cc1cnc(NC2CCOCC2)nc1-n1cnc(C(=O)NC(CN)c2cc(F)cc(Cl)c2)c1 (stereo not shown)", "test": "enzyme activity, inhibitor, radiometric", "conditions": "1 µM", "quantity": "remaining activity", "result": "101%"}
